Data: ChEMBL document CHEMBL1157144, “Novel 16-membered macrolides modified at C-12 and C-13 positions of midecamycin A1 and miokamycin. Part 1: Synthesis and evaluation of 12,13-carbamate and 12-arylalkylamino-13-hydroxy analogues” (2008)
In brackets after ≈: the same amount, converted by molar mass.

Legend:
Type in all cases: functional
Staphylococcus aureus [1] = assay: Antibacterial activity against standard Staphylococcus aureus after 20 hrs by agar dilution method
Method in brief: (§1)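 Agar dilution MIC. The inoculum came from a seed culture in Sensitivity test broth. A 5 µl portion of a cell suspension of about 10^6 CFU/ml was inoculated onto Sensitivity disk agar supplemented with 5% horse blood. Plates were incubated at 37 °C for 20 h, then MIC was read.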

Haemophilus influenzae [2] = assay: Antibacterial activity against susceptible Haemophilus influenzae after 20 hrs by agar dilution method
Method in brief: (§2)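 MIC by agar dilution. Strains grown on blood agar plates for seed culture. About 5 µl of a suspension of roughly 10^6 CFU/ml spotted onto Sensitivity disk agar with 5% horse blood. Plates incubated at 37 °C for 20 h, then MIC read.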

Streptococcus pyogenes [3] = assay: Antibacterial activity against ermB-constitutive resistant Streptococcus pyogenes after 20 hrs by agar dilution method
Method in brief: (§3)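 Agar dilution MIC. Streptococcal strains were pre-cultured on blood agar plates. A 5 µl portion of a cell suspension of about 10^6 CFU/ml was inoculated onto Sensitivity disk agar supplemented with 5% horse blood. Plates were incubated at 37 °C for 20 h, then MIC was read.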

Streptococcus pneumoniae [4] = assay: Antibacterial activity against ermB-inducible resistant Streptococcus pneumoniae after 20 hrs by agar dilution method; method in brief: as §3
Staphylococcus aureus [5] = assay: Antibacterial activity against ermB-inducible resistant Staphylococcus aureus after 20 hrs by agar dilution method; method in brief: as §1
Streptococcus pneumoniae [6] = assay: Antibacterial activity against mefE efflux-resistant Streptococcus pneumoniae after 20 hrs by agar dilution method; method in brief: as §3
Staphylococcus aureus [7] = assay: Antibacterial activity against susceptible Staphylococcus aureus after 20 hrs by agar dilution method; method in brief: as §1
Streptococcus pyogenes [8] = assay: Antibacterial activity against mefE efflux-resistant Streptococcus pyogenes after 20 hrs by agar dilution method; method in brief: as §3
Staphylococcus aureus [9] = assay: Antibacterial activity against ermC-inducible resistant Staphylococcus aureus after 20 hrs by agar dilution method; method in brief: as §1
Haemophilus influenzae [10] = assay: Antibacterial activity against standard Haemophilus influenzae after 20 hrs by agar dilution method; method in brief: as §2
Streptococcus pneumoniae [11] = assay: Antibacterial activity against susceptible Streptococcus pneumoniae after 20 hrs by agar dilution method; method in brief: as §2
Streptococcus pyogenes [12] = assay: Antibacterial activity against standard Streptococcus pyogenes after 20 hrs by agar dilution method; method in brief: as §2
Moraxella catarrhalis = assay: Antibacterial activity against standard Moraxella catarrhalis after 20 hrs by agar dilution method; method in brief: as §2
Staphylococcus aureus [13] = assay: Antibacterial activity against ermA-constitutive resistant Staphylococcus aureus after 20 hrs by agar dilution method; method in brief: as §1
Streptococcus pneumoniae [14] = assay: Antibacterial activity against ermB-constitutive resistant Streptococcus pneumoniae after 20 hrs by agar dilution method; method in brief: as §3

Structure (SMILES) | MIC (Staphylococcus aureus [1]) [µg/mL] | MIC (Haemophilus influenzae [2]) [µg/mL] | MIC (Streptococcus pyogenes [3]) [µg/mL] | MIC (Streptococcus pneumoniae [4]) [µg/mL] | MIC (Staphylococcus aureus [5]) [µg/mL] | MIC (Streptococcus pneumoniae [6]) [µg/mL] | MIC (Staphylococcus aureus [7]) [µg/mL] | MIC (Streptococcus pyogenes [8]) [µg/mL] | MIC (Staphylococcus aureus [9]) [µg/mL] | MIC (Haemophilus influenzae [10]) [µg/mL] | MIC (Streptococcus pneumoniae [11]) [µg/mL] | MIC (Streptococcus pyogenes [12]) [µg/mL] | MIC (Moraxella catarrhalis) [µg/mL] | MIC (Staphylococcus aureus [13]) [µg/mL] | MIC (Streptococcus pneumoniae [14]) [µg/mL]
CCC(=O)O[C@@H]1CC(=O)O[C@H](C)C[C@H](O)[C@H](N(C)CCCc2cnc3ccccc3c2)/C=C/[C@H](OC(C)=O)[C@H](C)C[C@H](CC=O)[C@H](O[C@@H]2O[C@H](C)[C@@H](O)[C@H](N(C)C)[C@H]2O)[C@H]1OC | 1.56 (≈ 1.79 µM) | 6.25 (≈ 7.17 µM) | > 100 | > 100 | 1.56 (≈ 1.79 µM) | 0.39 (≈ 0.447 µM) | 1.56 (≈ 1.79 µM) | 3.13 (≈ 3.59 µM) | 1.56 (≈ 1.79 µM) | 1.56 (≈ 1.79 µM) | 0.2 (≈ 0.229 µM) | 0.78 (≈ 0.894 µM) | 0.2 (≈ 0.229 µM) | > 100 | > 100
CCC(=O)O[C@@H]1CC(=O)O[C@H](C)C[C@H](O)[C@H](N(C)CCCc2ccnc3ccccc23)/C=C/[C@H](OC(C)=O)[C@H](C)C[C@H](CC=O)[C@H](O[C@@H]2O[C@H](C)[C@@H](O)[C@H](N(C)C)[C@H]2O)[C@H]1OC | 0.2 (≈ 0.229 µM) | 1.56 (≈ 1.79 µM) | > 50 | 12.5 (≈ 14.3 µM) | 0.39 (≈ 0.447 µM) | 0.1 (≈ 0.115 µM) | 0.39 (≈ 0.447 µM) | 1.56 (≈ 1.79 µM) | 0.39 (≈ 0.447 µM) | 0.39 (≈ 0.447 µM) | 0.025 (≈ 0.0287 µM) | 0.1 (≈ 0.115 µM) | 0.05 (≈ 0.0573 µM) | > 50 | > 50
CCC(=O)O[C@@H]1CC(=O)O[C@H](C)C[C@H](O)[C@H](N(C)CCCc2cccc3ccccc23)/C=C/[C@H](OC(C)=O)[C@H](C)C[C@H](CC=O)[C@H](O[C@@H]2O[C@H](C)[C@@H](O)[C@H](N(C)C)[C@H]2O)[C@H]1OC | 0.39 (≈ 0.448 µM) | 3.13 (≈ 3.59 µM) | > 100 | 100 (≈ 115 µM) | 0.78 (≈ 0.895 µM) | 0.1 (≈ 0.115 µM) | 0.78 (≈ 0.895 µM) | 0.39 (≈ 0.448 µM) | 0.78 (≈ 0.895 µM) | 0.78 (≈ 0.895 µM) | 0.025 (≈ 0.0287 µM) | 0.1 (≈ 0.115 µM) | 0.025 (≈ 0.0287 µM) | > 100 | > 100
CCC(=O)O[C@@H]1CC(=O)O[C@H](C)C[C@H](O)[C@H](N(C)CCCc2cnc3ccccc3c2)/C=C/[C@H](OC(C)=O)[C@H](C)C[C@H](CC=O)[C@H](O[C@@H]2O[C@H](C)[C@@H](O[C@H]3C[C@@](C)(O)[C@@H](OC(=O)CC)[C@H](C)O3)[C@H](N(C)C)[C@H]2O)[C@H]1OC | 0.39 (≈ 0.364 µM) | 25 (≈ 23.3 µM) | > 100 | 12.5 (≈ 11.7 µM) | 0.2 (≈ 0.187 µM) | 0.1 (≈ 0.0933 µM) | 0.39 (≈ 0.364 µM) | 0.2 (≈ 0.187 µM) | 0.39 (≈ 0.364 µM) | 3.13 (≈ 2.92 µM) | 0.05 (≈ 0.0466 µM) | 0.1 (≈ 0.0933 µM) | 0.78 (≈ 0.727 µM) | > 100 | > 100
CCC(=O)O[C@@H]1CC(=O)O[C@H](C)C[C@H](O)[C@H](N(C)Cc2ccccc2)/C=C/[C@H](OC(C)=O)[C@H](C)C[C@H](CC=O)[C@H](O[C@@H]2O[C@H](C)[C@@H](O[C@H]3C[C@@](C)(O)[C@@H](OC(=O)CC)[C@H](C)O3)[C@H](N(C)C)[C@H]2O)[C@H]1OC | 0.39 (≈ 0.393 µM) | 25 (≈ 25.2 µM) | > 100 | 100 (≈ 101 µM) | 0.2 (≈ 0.201 µM) | 0.1 (≈ 0.101 µM) | 0.39 (≈ 0.393 µM) | 0.39 (≈ 0.393 µM) | 0.39 (≈ 0.393 µM) | 3.13 (≈ 3.15 µM) | 0.1 (≈ 0.101 µM) | 0.1 (≈ 0.101 µM) | 0.39 (≈ 0.393 µM) | > 100 | > 100
CCC(=O)O[C@@H]1CC(=O)O[C@H](C)C[C@H](O)[C@H](N(C)CCCCCCCc2ccccc2)/C=C/[C@H](OC(C)=O)[C@H](C)C[C@H](CC=O)[C@H](O[C@@H]2O[C@H](C)[C@@H](O[C@H]3C[C@@](C)(O)[C@@H](OC(=O)CC)[C@H](C)O3)[C@H](N(C)C)[C@H]2O)[C@H]1OC | 1.56 (≈ 1.45 µM) | 25 (≈ 23.2 µM) | 25 (≈ 23.2 µM) | 12.5 (≈ 11.6 µM) | 0.78 (≈ 0.724 µM) | 0.39 (≈ 0.362 µM) | 0.78 (≈ 0.724 µM) | 0.78 (≈ 0.724 µM) | 1.56 (≈ 1.45 µM) | 12.5 (≈ 11.6 µM) | 0.39 (≈ 0.362 µM) | 0.39 (≈ 0.362 µM) | 3.13 (≈ 2.91 µM) | 100 (≈ 92.8 µM) | 25 (≈ 23.2 µM)
CCC(=O)O[C@@H]1CC(=O)O[C@H](C)C[C@H](O)[C@H](N(C)C)/C=C/[C@H](OC(C)=O)[C@H](C)C[C@H](CC=O)[C@H](O[C@@H]2O[C@H](C)[C@@H](O[C@H]3C[C@@](C)(O)[C@@H](OC(=O)CC)[C@H](C)O3)[C@H](N(C)C)[C@H]2O)[C@H]1OC | 0.78 (≈ 0.851 µM) | 25 (≈ 27.3 µM) | > 100 | > 100 | 1.56 (≈ 1.7 µM) | 0.2 (≈ 0.218 µM) | 0.78 (≈ 0.851 µM) | 0.39 (≈ 0.425 µM) | 0.78 (≈ 0.851 µM) | 1.56 (≈ 1.7 µM) | 0.2 (≈ 0.218 µM) | 0.2 (≈ 0.218 µM) | 1.56 (≈ 1.7 µM) | > 100 | > 100
CCC(=O)O[C@@H]1CC(=O)O[C@H](C)C/C=C/C=C/[C@H](OC(C)=O)[C@H](C)C[C@H](CC=O)[C@H](O[C@@H]2O[C@H](C)[C@@H](O[C@H]3C[C@@](C)(OC(C)=O)[C@@H](OC(=O)CC)[C@H](C)O3)[C@H](N(C)C)[C@H]2O)[C@H]1OC [MIOCAMYCIN] | 0.2 (≈ 0.223 µM) | 25 (≈ 27.8 µM) | > 100 | 6.25 (≈ 6.96 µM) | 1.56 (≈ 1.74 µM) | 0.2 (≈ 0.223 µM) | 0.78 (≈ 0.869 µM) | 0.2 (≈ 0.223 µM) | 0.78 (≈ 0.869 µM) | 3.13 (≈ 3.49 µM) | 0.1 (≈ 0.111 µM) | 0.1 (≈ 0.111 µM) | 0.78 (≈ 0.869 µM) | > 100 | > 100
CCC(=O)O[C@@H]1CC(=O)O[C@H](C)C[C@H](O)[C@H](N(C)CCCc2cccc3ccccc23)/C=C/[C@H](OC(C)=O)[C@H](C)C[C@H](CC=O)[C@H](O[C@@H]2O[C@H](C)[C@@H](O[C@H]3C[C@@](C)(O)[C@@H](OC(=O)CC)[C@H](C)O3)[C@H](N(C)C)[C@H]2O)[C@H]1OC | 0.39 (≈ 0.364 µM) | 25 (≈ 23.3 µM) | 50 (≈ 46.7 µM) | 6.25 (≈ 5.83 µM) | 3.13 (≈ 2.92 µM) | 0.1 (≈ 0.0933 µM) | 0.39 (≈ 0.364 µM) | 0.2 (≈ 0.187 µM) | 0.78 (≈ 0.728 µM) | 6.25 (≈ 5.83 µM) | 0.1 (≈ 0.0933 µM) | 0.1 (≈ 0.0933 µM) | 0.78 (≈ 0.728 µM) | > 100 | 50 (≈ 46.7 µM)
